Laboratory results reported in ChEMBL document CHEMBL1121388, “Analgesic narcotic antagonists. 2. 8-Alkymorphinan-6-ones” (J Med Chem, 1980).
The source made the active and inactive calls. No cut-off for these calls is given here.

Columns and labels:
[1] = tested on: Mus musculus; test: The effective dose was measured by using mouse writhing assay after the compound administered subcutaneously.; type: functional; settings: sc
Procedure, shortened: (§1)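 Analgesia in the mouse writhing test induced by acetic acid, with compound given subcutaneously. Salts were dissolved in distilled H₂O; free bases were dissolved by dropwise 1 N HCl and then diluted.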

[2] = tested on: Rattus norvegicus; test: Effective dose was measured by using rat tail flick assay after subcutaneous administration; type: functional; settings: sc
Procedure, shortened: (§2)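 Agonist activity in the rat heat-stimulus tail-flick test. Drug was given subcutaneously and rats were tested 20 min after dosing. Salts were dissolved in distilled H₂O; free bases were dissolved with dropwise 1 N HCl and then diluted. ED₅₀ or inactivity/lethality recorded at the dose indicated.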

[3] = tested on: Rattus norvegicus; test: The effective dose was measured by using rat tail flick assay after the compound administered intraperitoneally.; type: functional; settings: ip
[4] = species: Rattus norvegicus; test: Ratio of agonist to that of antagonist activity; type: functional
[5] = tested on: Rattus norvegicus; test: The Effective dose was measured by using rat tail flick assay after the compound administered intraperitoneally at a dose of 9 umol/kg; IA means inactive at the given dose; type: functional, organism-based
[6] = tested on: Rattus norvegicus; test: The %change in weight from day 0 to day 2 after administering the compound at dose of 40 (mg/kg)/day in rat; type: functional
Procedure, shortened: (§3)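 Rat physical dependence liability study: drug infused at the stated mg/kg/day for 6 days, with saline-infused controls for 6 days. Body weight was recorded daily and expressed as % change from day 0 on days 1–4. Groups of 4–6 rats; values are means ±.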

[7] = tested on: Rattus norvegicus; test: The %change in weight from day 0 to day1 after administering the compound at dose of 40 (mg/kg)/day in rat; type: functional; procedure, shortened: as §3
[8] = tested on: Rattus norvegicus; test: The %change in weight from day 0 to day 4 after administering the compound at dose of 40 (mg/kg)/day in rat; type: functional; procedure, shortened: as §3
[9] = tested on: Rattus norvegicus; test: The %change in weight from day 0 to day 3 after administering the compound at dose of 40 (mg/kg)/day in rat; type: functional; procedure, shortened: as §3
[10] = tested on: Rattus norvegicus; test: The Effective dose was measured by using rat tail flick assay after the compound administered intraperitoneally at a dose of 25 umol/kg; IA means inactive at the given dose; type: functional, organism-based
[11] = tested on: Mus musculus; test: The Effective dose was measured by using mouse writhing assay after the compound administered subcutaneously at a dose of 24 umol/kg; IA means inactive at the given dose; type: functional, organism-based; procedure, shortened: as §1
[12] = tested on: Rattus norvegicus; test: The Effective dose was measured by using rat tail flick assay after the compound administered subcutaneously at a dose of 28 umol/kg; IA means inactive at the given dose; type: functional, organism-based; procedure, shortened: as §2
[13] = tested on: Mus musculus; test: The Effective dose was measured by using mouse writhing assay after the compound administered subcutaneously; IA means inactive; type: functional, organism-based; procedure, shortened: as §1
[14] = tested on: Mus musculus; test: The Effective dose was measured by using mouse writhing assay after the compound administered subcutaneously at a dose of 75 umol/kg; IA means inactive at the given dose; type: functional, organism-based; procedure, shortened: as §1
[15] = tested on: Mus musculus; test: The Effective dose was measured by using mouse writhing assay 5 min after the compound administered subcutaneously; type: functional; settings: sc
[16] = tested on: Mus musculus; test: The Effective dose was measured by using mouse writhing assay after the compound administered subcutaneously at a dose of 25 umol/kg; IA means inactive at the given dose; type: functional, organism-based; procedure, shortened: as §1
[17] = tested on: Rattus norvegicus; test: The Effective dose was measured by using rat tail flick assay after the compound administered intraperitoneally at a dose of 30 umol/kg; IA means inactive at the given dose; type: functional, organism-based

| Compound | ED50 [1] [µmol/kg] | ED50 [3] [µmol/kg] | other results |
| --- | --- | --- | --- |
| CCC[C@@H]1CC(=O)CC23CCN(C)C(Cc4ccc(O)cc42)[C@@H]13 (stereo partly specified) | 1.37 |  | ED50 [2]: 2.46 µmol/kg |
| CC[C@@H]1CC(=O)CC23CCN(CC4CCC4)C(Cc4ccc(O)cc42)[C@@H]13 (stereo partly specified) | > 24 | 11.6 |  |
| O=C1CC[C@H]2C3Cc4ccc(O)cc4C2(CCN3CC2CC2)C1 (stereo partly specified) | 3.28 | 7.4 | Ratio [4]: 0.44 |
| CCC1CCCC23CCN(CC4CCC4)C(Cc4ccc(O)cc42)[C@H]13 (stereo partly specified) | > 25 |  | ED50 [5]: inactive |
| C[C@H]1CC(=O)CC23CCN(CC4CCC4)C(Cc4ccc(O)cc42)[C@H]13.Cl (stereo partly specified) | 0.29 | 2.79 | Ratio [4]: 0.1 |
| CC[C@@H]1CC(=O)CC23CCN(C)C(Cc4ccc(OC)cc42)[C@@H]13 (stereo partly specified) | 37 |  | ED50 [2]: > 28 µmol/kg |
| C[C@H]1CC(=O)CC23CCN(C)C(Cc4ccc(O)cc42)[C@H]13 (stereo partly specified) | 2.55 |  | ED50 [2]: > 30 µmol/kg |
| O=C(O)C(O)C(O)C(=O)O.Oc1ccc2c(c1)[C@@]13CCCC[C@@]1(O)[C@@H](C2)N(CC1CCC1)CC3 [BUTORPHANOL TARTRATE] |  |  | Change [6]: -3.1%; Change [7]: -6.6%; Change [8]: 2.2%; Change [9]: 0.9% |
| CCC[C@H]1CC(=O)CC23CCN(CC4CC4)C(Cc4ccc(OC)cc42)[C@H]13 (stereo partly specified) | 12.4 |  | ED50 [10]: inactive |
| CCC[C@H]1CC(=O)CC23CCN(C)C(Cc4ccc(OC)cc42)[C@H]13 (stereo partly specified) | 15.4 |  | ED50 [2]: > 28 µmol/kg |
| CCC[C@@H]1CC(=O)CC23CCN(CC4CCC4)C(Cc4ccc(OC)cc42)[C@@H]13 (stereo partly specified) |  | > 24 | ED50 [11]: inactive |
| COc1ccc2c(c1)C13CCN(CC4CC4)C(C2)[C@H]1CCC(=O)C3 (stereo partly specified) | > 25 | 3.6 |  |
| CCC[C@@H]1CC(=O)CC23CCN(CC4CCC4)C(Cc4ccc(O)cc42)[C@@H]13 (stereo partly specified) | > 24 | 4.5 |  |
| COc1ccc2c(c1)C13CCN(C)C(C2)[C@@H]1[C@@H](C)CC(=O)C3 (stereo partly specified) | 1.34 |  | ED50 [2]: 3.57 µmol/kg |
| C=CCN1CCC23CC(=O)CC(C)[C@H]2C1Cc1ccc(OC)cc13 (stereo partly specified) | 3.47 | > 24 |  |
| CCC[C@@H]1CC(=O)CC23CCN(C)C(Cc4ccc(OC)cc42)[C@@H]13 (stereo partly specified) | 55 |  | ED50 [12]: inactive |
| C=CCN1CC[C@]23c4c5ccc(O)c4O[C@H]2C(=O)CC[C@@]3(O)[C@H]1C5 [NALOXONE] |  |  | ED50 [13]: inactive |
| CC[C@@H]1CC(=O)CC23CCN(CC4CCC4)C(Cc4ccc(OC)cc42)[C@@H]13 (stereo partly specified) |  | > 25 | ED50 [14]: inactive |
| COc1ccc2c(c1)C13CCN(CC4CC4)C(C2)[C@@H]1CCC(=O)C3.Cl (stereo partly specified) | 0.66 | 14.9 | Ratio [4]: 0.04 |
| Cl.O=C1CC[C@@H]2C3Cc4ccc(O)cc4C2(CCN3CC2CC2)C1 (stereo partly specified) |  | 2.24 | ED50 [15]: 8.9 µmol/kg; Ratio [4]: 4 |
| Oc1ccc2c(c1)[C@@]13CCCC[C@@]1(O)[C@@H](C2)N(CC1CCC1)CC3 [BUTORPHANOL] | 0.34 | 2 | Ratio [4]: 0.17 |
| C=CCN1CCC23CC(=O)CC(C)[C@H]2C1Cc1ccc(O)cc13 (stereo partly specified) | > 25 | 0.65 |  |
| CC[C@@H]1CC(=O)CC23CCN(CC4CC4)C(Cc4ccc(OC)cc42)[C@@H]13 (stereo partly specified) |  | 1.64 | ED50 [16]: inactive |
| C[C@H]1CC(=O)C[C@]23CCN(CC4CC4)[C@H](Cc4ccc(O)cc42)[C@H]13 | 10.2 | 1.8 | Ratio [4]: 5.7 |
| COc1ccc2c(c1)C13CCN(CC4CCC4)C(C2)[C@@H]1[C@@H](C)CC(=O)C3.Cl (stereo partly specified) | 1.38 | 16.4 | Ratio [4]: 0.08 |
| COc1ccc2c(c1)C13CCN(CC4CCC4)C(C2)[C@H]1CCC(=O)C3 (stereo partly specified) | 20.3 |  | ED50 [17]: inactive |
| COc1ccc2c(c1)C13CCN(C)C(C2)[C@H]1CCC(=O)C3 (stereo partly specified) | 5.54 |  | ED50 [2]: > 70 µmol/kg |
| COc1ccc2c3c1O[C@H]1[C@@H](O)C=C[C@H]4[C@@H](C2)N(C)CC[C@@]341 [CODEINE] | 10.3 |  | ED50 [2]: 75 µmol/kg |
| COc1ccc2c(c1)C13CCN(CC4CCC4)C(C2)[C@@H]1CCC(=O)C3 (stereo partly specified) | 0.58 |  | ED50 [10]: inactive |
